Screening results (PubChem BioAssay)
Shown are actives, neighbours in structure and some others; about 2% of the full set was active somewhere.
LYP inh 2 = LYP (human) phosphatase inhibition; AID 640; Q9Y2R2; recombinant LYP catalytic domain, DiFMUP fluorescence; inhibition, % at 2 µM; 0.21% of 96,000 active;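 active = inhibition at 2 µM at or above a set limit, the screen mean plus 3 SD, cut at about 24% in these data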
EphB4 ephrin blk = EphB4-ephrin-B2 interaction antagonism. P54760. inhibition, % at 7 µM. AID 720. 0.15% of 97,000 active. EphB4 LBD / TNYL-RAW-Alexa532 peptide, fluorescence polarization;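 active = inhibition above the screen-wide mean inhibition plus 3 SD, cut at about 15% in these data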
PLK1 inh = inhibitors of human PLK1 kinase; P53350; inhibition, % at 10 µM; recombinant PLK1 kinase, TR-FRET peptide phosphorylation; 0.53% of 97,000 active;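 active = inhibition of 50% or more in the single-concentration screen; inactive = inhibition below 50%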
Target sequence (P53350 whole entry, looked up): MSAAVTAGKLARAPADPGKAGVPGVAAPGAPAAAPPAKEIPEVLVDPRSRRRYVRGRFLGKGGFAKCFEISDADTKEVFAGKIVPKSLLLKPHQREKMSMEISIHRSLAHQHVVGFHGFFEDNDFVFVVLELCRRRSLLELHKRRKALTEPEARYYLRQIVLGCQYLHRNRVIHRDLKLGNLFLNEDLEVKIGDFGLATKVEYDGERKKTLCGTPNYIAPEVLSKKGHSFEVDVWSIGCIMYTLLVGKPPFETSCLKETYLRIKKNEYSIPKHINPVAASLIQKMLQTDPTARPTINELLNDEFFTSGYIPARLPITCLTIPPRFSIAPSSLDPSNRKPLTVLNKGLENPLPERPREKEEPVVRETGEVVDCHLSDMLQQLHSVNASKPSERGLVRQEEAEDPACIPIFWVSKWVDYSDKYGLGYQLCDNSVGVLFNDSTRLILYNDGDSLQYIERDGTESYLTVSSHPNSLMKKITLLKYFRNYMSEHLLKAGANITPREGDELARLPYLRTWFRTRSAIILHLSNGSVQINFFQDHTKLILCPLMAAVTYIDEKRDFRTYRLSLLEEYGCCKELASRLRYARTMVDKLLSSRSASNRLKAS
Plk1 PBD FP = Plk1 (human) PBD binding inhibition. P53350. Plk1 PBD phosphopeptide binding, fluorescence polarization. inhibition, %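 (tested at about 20 µM)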. 0.13% of 97,000 active. AID 693; in the data active = inhibition above about 34%, passing the limit was not always enough
HIV Rev-RRE inh = disrupts HIV-1 Rev binding to RRE RNA | Rev peptide-RRE RNA binding, FRET | inhibition, % at 8 µM | 0.79% of 97,000 active | AID 704;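 active = inhibition above the screen-wide mean plus 3 SD, cut at about 35% in these data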
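Test system – labelled RRE RNA duplex and labelled Rev peptide · Signal – fluorescein-to-Cy5 FRET, 480 nm excitation · Evaluation – % inhibition of FRET ratio versus controls · Benchmarks – DMSO low control, neomycin B high control · Incubation – 5 min RNA-compound premix plus 15 min binding step, 25 °C · Medium – HEPES pH 7.5 salt buffer with EDTA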
PTPN22 act = LYP (human) phosphatase activation; Q9Y2R2; recombinant LYP, DiFMUP fluorescence; 0 = plate median, 100 = signal doubled; activation, % at 2 µM; 0.11% of 96,000 active;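 active = activation at 2 µM above a set limit, the mean plus 5 SD, cut at about 37% in these data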
Of the large screens only hits and unclear results are named; the others gave an inactive call; [ ] = another dose, or the depositor's remark.

O=C(NCc1nc2ncc(Br)cc2[nH]1)c1ccccc1	none
O=C(CCCn1c(=O)[nH]c2cc(Cl)ccc2c1=O)NC1CCCCCCC1	none
O=C(Nc1ccccc1Cl)c1ccc(S(=O)(=O)N2CCOCC2)cc1	PLK1 inh 68 (no result: LYP inh 2, PTPN22 act)
CC1(C)Cc2ccccc2-c2nnc(SCC(=O)Nc3nc4ccccc4s3)n21	EphB4 ephrin blk 18
Cc1cccc(C)c1NC(=O)Cn1cnc2c(=O)n(C)c(=O)n(C)c21	none
CC(=O)c1ccc(NC(=O)c2cnn3ccccc23)cc1	none
O=c1[nH]c2cc(Br)cnc2nc1/C=C(\O)c1ccc(F)cc1	HIV Rev-RRE inh 60
Cn1c(=O)oc2cc(S(=O)(=O)N3CCN(C(=O)c4ccco4)CC3)ccc21	HIV Rev-RRE inh 41
CC1(C)CC(=O)C(CC(=O)NC(=O)NCc2ccccc2)=C(O)C1	none
O=C(COc1cccc2cccnc12)N1CCc2ccccc2C1	none
CCOc1ccc(C2c3cc(OC)c(OC)cc3CC(=O)N2c2ccccc2)cc1 (stereo not given)	none
CCOc1ccc(C(CCc2ccccc2)NC(=O)c2ccccc2OC)cc1OCC (stereo not given)	none
COc1ccc(C2=CC(c3ccc(C)cc3)n3nnnc3N2)cc1 (stereo not given)	HIV Rev-RRE inh 47
COc1cccc(C2C=C(c3cccs3)Nc3ncnn32)c1OC (stereo not given)	none
N#CC1=C(N)SC(N)=C(C#N)C1c1ccoc1	HIV Rev-RRE inh 86[fluorescence artefact?]
CCOC(=O)N1CCC(Nc2c(OCC)c(=O)c2=O)CC1	PLK1 inh 69 (no result: LYP inh 2, PTPN22 act)
CC(=O)c1ccc(N2C(=O)C3C(C2=O)C(C(=O)c2ccc(Cl)cc2)N2CCCC32)cc1 (stereo not given)	HIV Rev-RRE inh 62
CCOc1ccc(N=C(NC#N)SCC(=O)NC2CC2)cc1	none
CCC(C)n1c(C)nc2c(c1=O)c1nc3ccccc3nc1n2CCC1=CCCCC1 (stereo not given)	LYP inh 2 25
CCOC(=O)C1CCCN(CCC(=O)Nc2c(C(=O)OC)[nH]c3cc(OC)ccc23)C1 (stereo not given)	none
COc1ccc(OC)c(/C=c2\sc3nc(-c4cccs4)nn3c2=O)c1	HIV Rev-RRE inh 57
O=C(Nc1ccccc1-c1ccccc1)c1ccc(Br)o1	none
Cc1nn(-c2ccccc2)c(C)c1/C=N/NC(=O)c1cc(C23CC4CC(CC(C4)C2)C3)[nH]n1	LYP inh 2 38
Cc1cc(C(C)(C)C)cc(C)c1COC(=O)C1CCC(=O)N1 (stereo not given)	LYP inh 2 27
CCOC(=O)CN1C(=O)C(C)(C)Oc2ccc(C(=O)Nc3ccccc3OC)cc21	none
O=C(NCc1ccccc1)C1COc2ccccc2O1 (stereo not given)	none
COC(=O)c1ccc2c(c1)C(C)(C)C(/C=C/c1ccc(O)cc1)=[N+]2C	HIV Rev-RRE inh 79[fluorescence artefact?]
CN1C(=O)S/C(=C/c2cccnc2)C1=O	EphB4 ephrin blk 19
Cc1cccc(-c2nc(CS(=O)CC(=O)N3CCCCC3)c(C)o2)c1 (stereo not given)	PLK1 inh 66 (no result: LYP inh 2, PTPN22 act)
Cc1ccc(C2C(C#N)=C(N)Oc3c2c(=O)n(C)c(=O)n3C)cc1 (stereo not given)	none
N#CC(c1nc2ccccc2nc1N1CCCC1)S(=O)(=O)c1ccccc1 (stereo not given)	HIV Rev-RRE inh 82[fluorescence artefact?]
O=C(O)c1ccccc1SC1CC(=O)N(C2CCCCC2)C1=O (stereo not given)	PLK1 inh 69 (no result: LYP inh 2, PTPN22 act)
COCC(=O)Nc1nc2n(n1)C(c1ccc(Cl)cc1)CC(c1ccc(OC)cc1)N2 (stereo not given)	HIV Rev-RRE inh 36
COc1ccc(-c2ccc(C3C(C#N)=C(N)Oc4n[nH]c(C)c43)o2)cc1 (stereo not given)	HIV Rev-RRE inh 52
CC(C)(C)CC(C)(C)NC(=S)Nc1ccc2nc(-c3ccccn3)c(-c3ccccn3)nc2c1	HIV Rev-RRE inh 76
Nc1[nH]c(=S)[nH]c(=O)c1-c1ccccc1	HIV Rev-RRE inh 139[fluorescence artefact?]
COc1ccc(/C=N/NC(=O)c2ccc(Cn3cc([N+](=O)[O-])cn3)o2)cc1O	none
N#C/C(=C/c1ccc(N2CCCCC2)o1)C(=O)Nc1ccc(Cl)cc1	HIV Rev-RRE inh 139[fluorescence artefact?]
N#CC1=C(N)OC2=C(C(=O)CCC2)C1c1ccccc1 (stereo not given)	none
Cc1ccnc(SCCn2c(N3CCOCC3)nc3c2c(=O)n(C)c(=O)n3C)n1	none
O=C(COC(=O)C(Cc1ccccc1)NC(=O)c1ccco1)NC1CC1 (stereo not given)	EphB4 ephrin blk 17
Nc1nc(-c2ccccc2)cn1N	none
COCCn1c(SCC(=O)NCc2ccc3c(c2)OCO3)nnc1-c1c[nH]c2ccccc12	PLK1 inh 63 (no result: LYP inh 2, PTPN22 act)
CC(=NCC1CCNCC1)C1=C(O)CC(C)(C)CC1=O	none
CC(=O)Nc1ccc(SCC(=O)OCC(=O)NC(=O)NCc2ccco2)cc1	EphB4 ephrin blk 16
Cc1ccc(CNc2ccc3c(c2)OCO3)cc1	HIV Rev-RRE inh 75
Cc1ccc(S(=O)(=O)C(C#N)c2nc3ccccc3nc2N2CCN(C)CC2)cc1C (stereo not given)	none
O=C(O)c1cc([N+](=O)[O-])ccc1C(=O)Nc1ccccc1	none
Cc1ccc(-c2nc(CS(=O)(=O)CC(=O)NCCCN3CCN(C)CC3)c(C)o2)cc1	none
COc1cc(NC(=O)Cn2nnc(-c3ccccc3N)n2)cc(OC)c1	none
c1ccc(-c2nc3ccccc3nc2-c2ccccn2)nc1	none
O=C(NCc1ccco1)c1ccc2nc3sc4c(c3c(=O)n2c1)CCCC4	LYP inh 2 25
Cc1ccc(C2C(C#N)=C(N)SC(N)=C2C#N)cc1	HIV Rev-RRE inh 59
O=C1C2C3CCCC3=C3CCCC3C2C(=O)N1c1ccc(Cl)cc1 (stereo not given)	none
COc1ccc(Nc2nnc(SCc3cc(=O)n4ccsc4n3)s2)cc1	HIV Rev-RRE inh 42
Cc1ccc(N(CC(=O)Nc2c(C)n(C)n(-c3ccccc3)c2=O)S(C)(=O)=O)cc1C	none
COc1cc(/C=c2\s/c(=C(/C#N)C(=O)N3CCCC3)n(-c3ccccc3)c2=O)ccc1O	HIV Rev-RRE inh 46
COCCn1c(SCC(=O)N2CCCc3ccccc32)nnc1-c1ccco1	none
CCOc1ccc(N=C2NC(=O)C(CC(=O)O)S2)cc1 (stereo not given)	none
c1ccc(CSc2nnc(-c3ccco3)n2Cc2ccco2)cc1	none
Cn1nc(SCC(=O)O)sc1=S	HIV Rev-RRE inh 140[fluorescence artefact?]
COc1cccc(-c2nc(CS(=O)CC(=O)NC3CC3)c(C)o2)c1 (stereo not given)	PLK1 inh 69 (no result: LYP inh 2, PTPN22 act)
CC(c1ccccc1)N1C(=O)CC(Sc2ncccc2C(=O)O)C1=O (stereo not given)	none
Cc1csc(N(C)C(=O)CSc2nnc(COc3ccccc3C)o2)n1	none
CC(C)c1ccc(C2C(C#N)=C(N)N3C(=C2C#N)Sc2ccccc23)cc1 (stereo not given)	HIV Rev-RRE inh 56
C=CCC(=O)OCCCCCCOc1ccc(C(=O)O)cc1	none (no result: LYP inh 2, PTPN22 act)
Nc1c(C(=O)NCc2ccco2)c2nc3ccccc3nc2n1CCc1ccccc1F	LYP inh 2 25
CCCCCc1c(C)c(C#N)c2nc3ccccc3n2c1-n1ccnc1C	none
O=C(CN1CCCCCC1)Nc1cccc2c1OCO2	none
CCCCNC(=O)CC(C(=O)N1CCc2ccccc21)n1ccnc1 (stereo not given)	none
